Assay outcomes from PubChem BioAssay.
The list is not random: actives were taken first. Their share in the collection is about 1.6%.
LANA-H2A inh = blockers of LANA interaction with H2A/H2B – biochemical, FP readout, HTS, primary screen. 320,000 tested, 0.6% active. inhibition, % (no concentration beside the values). Protein LANA1 (Human herpesvirus 8 type P (isolate GK18)), Q9QR71. cell-free LANA-H2A/H2B peptide, fluorescence polarization; in the data active = inhibition mostly above about 10%, no sharp cut-off; inactive = mostly below about 6.7%
Target sequence (Q9QR71 whole entry, looked up): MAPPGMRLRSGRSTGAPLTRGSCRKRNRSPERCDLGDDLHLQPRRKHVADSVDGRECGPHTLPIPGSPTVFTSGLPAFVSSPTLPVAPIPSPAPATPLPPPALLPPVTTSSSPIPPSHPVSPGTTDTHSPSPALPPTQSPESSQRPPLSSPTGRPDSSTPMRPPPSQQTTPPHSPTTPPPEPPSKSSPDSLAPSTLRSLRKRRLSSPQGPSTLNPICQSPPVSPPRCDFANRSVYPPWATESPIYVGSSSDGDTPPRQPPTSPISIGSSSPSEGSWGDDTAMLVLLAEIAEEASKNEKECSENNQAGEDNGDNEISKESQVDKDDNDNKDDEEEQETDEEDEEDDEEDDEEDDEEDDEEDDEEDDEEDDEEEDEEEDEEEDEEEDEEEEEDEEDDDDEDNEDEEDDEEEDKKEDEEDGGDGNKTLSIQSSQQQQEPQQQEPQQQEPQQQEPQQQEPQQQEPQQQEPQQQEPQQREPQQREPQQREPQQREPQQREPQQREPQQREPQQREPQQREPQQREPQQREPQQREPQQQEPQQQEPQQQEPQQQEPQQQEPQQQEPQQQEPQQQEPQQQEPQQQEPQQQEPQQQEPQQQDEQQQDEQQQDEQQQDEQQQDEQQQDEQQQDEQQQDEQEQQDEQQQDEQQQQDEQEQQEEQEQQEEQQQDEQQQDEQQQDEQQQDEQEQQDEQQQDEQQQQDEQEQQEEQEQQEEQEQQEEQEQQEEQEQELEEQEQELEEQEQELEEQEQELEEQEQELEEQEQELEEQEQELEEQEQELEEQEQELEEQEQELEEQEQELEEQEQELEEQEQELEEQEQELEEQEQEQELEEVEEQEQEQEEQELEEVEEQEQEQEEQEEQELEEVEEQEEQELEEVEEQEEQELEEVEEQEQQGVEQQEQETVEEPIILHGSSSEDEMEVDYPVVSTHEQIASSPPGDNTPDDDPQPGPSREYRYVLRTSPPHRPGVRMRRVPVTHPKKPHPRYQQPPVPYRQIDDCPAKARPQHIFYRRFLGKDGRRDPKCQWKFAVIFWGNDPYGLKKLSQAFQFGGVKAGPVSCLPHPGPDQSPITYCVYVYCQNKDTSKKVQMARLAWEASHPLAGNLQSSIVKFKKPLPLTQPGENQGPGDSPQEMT
HDAC3 inh = HDAC3 deacetylase inhibitors, primary screen, biochemical, fluorescence, cell-free homogeneous; recombinant HDAC3, fluorogenic peptide/trypsin coupled; inhibition, % at 8.3 µM; 320,000 tested, 0.15% active; AID 2718, 2010; in the data active = inhibition above about 26%, passing the limit was not always enough
T cell modulator = modulators of CD8 T cell-vesicle binding, primary screen, mouse 2C CD8+ T cells, flow cytometry. 2C CD8+ T cell-vesicle binding; hits give low values. response (vesicle binding), % at 7 µM. 330,000 tested, 0.068% active. AID 2052, 2009;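 active = response, share of CD8 T cells binding vesicles, and their 90th percentile fluorescence all below set limits, cut at about 80% in these data, passing the limit was not always enough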;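 also: values below 100% mean blocked vesicle binding to the CD8+ T cells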
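Assay system – 2C mouse CD8+ T cells · Also added – QL9-loaded Drosophila micro-vesicles · Timing – Cell–vesicle co-incubation 1.5 h at 37 °C, staining 20 min on ice · Signal – flow cytometry of vesicle-bound cells · Measure – percent CD8+ FL2 mean versus row control · Controls – Peptide-free naked vesicles (low) and QL9 vesicles with 0.7% DMSO vehicle (high)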
GASC-1 inh = inhibitors of GASC-1 histone demethylase, primary screen, biochemical, fluorescence, DELFIA europium; 330,000 tested, 0.069% active; GST-JMJD2C(1-420) H3K9me3 demethylation; Lysine-specific demethylase 4C (Homo sapiens), Q9H3R0; inhibition, % at 2.35 µM; AID 2099, 2009;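 active = more than half of a compound's replicate wells show inhibition beyond 50%, single wells judged on their own value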;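 also: signal counts dimethyl H3K9 product captured on neutravidin plate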
Pemphigus Ab inh = inhibitors of pemphigus antibody binding to DSG3, primary screen, biochemical, bead-based, flow cytometry, scFv-GFP. 310,000 tested, 0.48% active. Desmoglein-3 (Homo sapiens), P32926. binding (percent of control), % at 10 µM. AID 588358, 2011. DSG3-coupled beads, scFv-anti-DSG3-GFP binding; hits give low values;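 active = binding more than 3 SD below its plate's average and above zero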;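 also: hits lower antibody fragment binding to DSG3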
Arrestin-AP2 inh = inhibitors of beta-arrestin/AP2 binding, primary screen, biochemical, GPCR trafficking, flow cytometry; FITC-arrestin peptide / GST-AP2 beads; AP2 beta2 appendage carries R879A mutation; 340,000 tested, 0.31% active; inhibition, % at 10 µM;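 active = inhibition above a set limit, near 3 SD of compounds lacking own fluorescence, cut at about 54% in these data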
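Assay system: GST-AP2 R879A bound to glutathione beads, E. coli-expressed; Medium: PBS with 0.05% Tween 20 and 0.1% BSA; Also added: fluorescein-tagged arrestin peptide at 50 nM final; Timing: 12 min plus 1 h, RT; Measured by: flow cytometry, FL1 (488/535 nm); Evaluation: percent drop in bead-associated FITC signal.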
Numbers stand for hits; n = inactive; u = inconclusive; x = not tested or not shown; + = active, no number.

SMILES	LANA-H2A inh	HDAC3 inh	T cell modulator	GASC-1 inh	Pemphigus Ab inh	Arrestin-AP2 inh
CCOC(=O)c1cc(CC)sc1NC(=O)c1ccc(N2C(=O)CCC2=O)cc1	n	n	n	n	79	n
COc1cc2[nH]c(=O)c(C(=O)NCc3ccc(F)cc3)c(O)c2cc1OC	n	n	n	n	n	n
O=C(N/N=C/c1ccc([N+](=O)[O-])o1)c1sc2ccccc2c1Cl	n	n	n	n	81.8	n
Cc1ccc(S(=O)(=O)Nc2cccc(C(=O)NCC(c3ccco3)N3CCCC3)c2)cc1F (stereo not drawn)	n	n	n	n	n	n
Cc1ccc(-n2cc(CN3CCN(C(=O)c4ncn[nH]4)CC3)c(-c3ccc(F)cc3)n2)cc1	n	n	n	n	n	n
COc1ccc(C(=O)C2CCCN(C(=O)CSC)C2)cc1OC (stereo not drawn)	n	n	n	n	n	n
COc1cc(NC(=O)COc2cccc3c2OC(C)(C)C3)cc(OC)c1OC	33.6	n	n	n	n	n
CCc1ccccc1NC(=O)CNC(=O)CCC(=O)c1cc(C)sc1C	x	x	x	x	n	x
C=CCC[C@@H](Cc1ccc(F)cc1)C(=O)OC[C@@H]1CCCN1C(=O)[C@@H](CC=C)CC(=O)N[C@@H](CO)Cc1ccccc1	n	35	n	n	n	n
CC(C)N1CC=C2C(C#N)=C(N)C(C#N)(C#N)C(c3ccccc3)C2C1 (stereo not drawn)	+	n	n	n	x	n
Cc1ccc(S(=O)(=O)CC(=O)Nc2nc3ccccc3s2)cc1	n	n	n	n	x	n
CCN(CC)S(=O)(=O)c1ccc(C(C)NCC(=O)Nc2ccccc2C(=O)NC2CC2)cc1 (stereo not drawn)	x	x	x	x	n	n
COc1ccc(-c2nc3cnccn3c2NCc2ccccc2)cc1SC1CCCCC1	n	29.5	n	n	n	n
C#CCOCCOCCOCCNc1nc(N2CCN(C(=O)CCCCCCCCCCNC(=O)[C@H](CO)n3cc(CCCSC)nn3)CC2)nc(N2CCN(C(=O)CCCCCCCCCCNC(=O)[C@H](CCCN=C(N)N)n3cc(C[C@@H](C)CC)nn3)CC2)n1	n	u	n	57	n	n
N#Cc1cccc(S(=O)(=O)NNC(=O)C23CC4CC(CC(C4)C2)C3)c1	n	n	58	n	n	n
CC(C)(C)OC(=O)C[C@H]1C/C=C\C[C@H](CC(=O)N[C@H](CO)Cc2ccccc2)C(=O)N[C@H](Cc2ccccc2)COC1=O	82.6	n	n	n	n	n
CN(C)c1ccc(C(CNS(=O)(=O)c2ccc([N+](=O)[O-])cc2)N2CCCC2)cc1 (stereo not drawn)	n	n	n	n	n	n
COc1ccccc1C(=O)NCCC(=O)N1CCN(C(=O)c2ccco2)CC1	x	x	x	x	n	n
NS(=O)(=O)c1cccc(NC(=O)C(Cc2ccccc2)NC(=O)c2ccccc2)c1 (stereo not drawn)	n	n	n	n	n	n
O=CN1CCN(C=O)C(O)C1O (stereo not drawn)	x	x	x	x	n	n
Cc1cc(C)c(CN2CCN(CCCn3ccc(NC(=O)OCc4ccccc4)nc3=O)CC2)c(C)c1	x	x	x	x	n	n
CCOc1ccc(-c2c(C#N)c(N)nc3sc(C(=O)c4ccccc4)c(N)c23)cc1	11	n	n	n	n	n
CCN(CC(=O)Nc1c(F)cccc1F)C(=O)c1cccc(S(=O)(=O)N2CCCCCC2)c1	n	n	n	n	n	n
O=C(OCc1ccccc1)/C(=C/c1ccccc1Cl)NC(=O)c1ccco1	n	n	n	n	n	n
CCc1noc(C)c1C(=O)N1CC(C)SC1=Nc1ccc(Cl)cc1 (stereo not drawn)	n	n	n	n	n	n
Cc1cc(C)cc(N(CC(=O)NC2CC3CCC2C3)S(C)(=O)=O)c1 (stereo not drawn)	n	n	n	n	n	n
Cc1ccc(C(=O)Oc2cc(N)n(S(=O)(=O)c3ccc(F)cc3)n2)cc1	n	n	n	n	x	n
CC(NC(=O)Cc1ccc(F)cc1)c1ccccc1 (stereo not drawn)	n	n	64	n	n	n
O=S1(=O)CCN(C(CCO)c2cccc(C(F)(F)F)c2)CC1 (stereo not drawn)	+	n	x	n	x	n
